Shown are actives, neighbours in structure and some others; about 1.9% of the full set was active somewhere.
DNMT1 block – DNMT1 (human) enzyme inhibition. P26358. DNMT1 molecular beacon, Hinp1I cleavage, fluorescence. inhibition (reported as % activation of signal), % at 10 µM. actives 0.83% (n = 360,000); in the data active = inhibition above about 50%
CSN inh – inhibitors of human CSN-mediated cullin deneddylation | Q92905 | Purified CSN, SCF-Nedd8-OG deneddylation, fluorescence polarization | inhibition, % at 12.5 µM | actives 0.38% (n = 360,000);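 active = pattern-corrected inhibition above about 35%, with an unprinted fluorescence ratio check between 0.5 and 1.5, limit read from the data, passing the limit was not always enough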;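 also: 0% = enzyme with substrate and 100% = substrate without enzyme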
Target sequence (Q92905 whole entry, looked up, one chain of several): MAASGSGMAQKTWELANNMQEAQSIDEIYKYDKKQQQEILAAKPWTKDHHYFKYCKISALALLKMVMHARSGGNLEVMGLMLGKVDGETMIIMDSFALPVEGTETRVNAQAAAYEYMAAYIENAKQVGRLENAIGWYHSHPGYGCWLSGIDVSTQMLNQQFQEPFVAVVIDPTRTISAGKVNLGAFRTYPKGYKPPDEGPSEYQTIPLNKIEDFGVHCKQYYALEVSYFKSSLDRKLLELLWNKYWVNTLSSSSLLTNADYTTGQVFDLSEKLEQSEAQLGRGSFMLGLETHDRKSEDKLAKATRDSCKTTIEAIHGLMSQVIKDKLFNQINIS
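Detection – fluorescence polarization · System – HEK293T-derived human Csn5 enzyme · Controls – substrate-only high control, full reaction low control · Timing – 90 min, room temperature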
LMPTP block – LMPTP (human) inhibition; P24666; recombinant LMPTP-A, OMFP fluorogenic substrate, fluorescence intensity; inhibition, % at 20 µM; actives 0.22% (n = 360,000); AID 651560;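 active = compounds that cut the enzyme signal by at least half of the control window in the single-dose screen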;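 also: plate controls were DMSO wells with enzyme plus substrate for no effect and substrate without enzyme for full effect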
Target sequence (P24666 whole entry, looked up): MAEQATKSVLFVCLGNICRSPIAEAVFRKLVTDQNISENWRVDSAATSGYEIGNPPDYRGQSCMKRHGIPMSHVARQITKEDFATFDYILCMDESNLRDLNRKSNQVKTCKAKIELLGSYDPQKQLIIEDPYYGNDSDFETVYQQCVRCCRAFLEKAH
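Test system: LMPTP-A phosphatase enzyme; input: 0.625 nM LMPTP-A final; reagent: OMFP substrate, 400 µM final; compound dosing: 20 µM single dose, 3% DMSO; incubation: 50 min dark incubation at room temperature; measured by: endpoint fluorescence intensity from OMFP dephosphorylation; measure: % inhibition relative to no-enzyme and uninhibited control wells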
STEP inh – blocks human striatal-enriched tyrosine phosphatase | recombinant STEP, OMFP fluorogenic substrate, fluorescence | inhibition, % at 20 µM | actives 0.25% (n = 360,000);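 active = inhibition at 20 µM, scaled per plate between control wells, above about 37%, limit read from the data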;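 also: 0% = DMSO with enzyme and substrate and 100% = substrate only without enzyme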
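material = STEP tyrosine phosphatase | reagent = fluorogenic phosphatase substrate OMFP at 25 µM final | doses = single compound dose of 20 µM, 1% DMSO final | schedule = 20 min reaction, room temperature, in the dark | measured by = fluorescence, 480/540 nm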
Scp-1 inhibitor – blocks human Scp-1 phosphatase activity | Recombinant Scp1, phosphopeptide, malachite green phosphate absorbance | inhibition, % at 20 µM | Q9GZU7 | actives 0.88% (n = 340,000) | AID 493091;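 active = inhibition above about 50% at 20 µM, limit read from the data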;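 also: plate controls were DMSO wells with enzyme for no effect and wells lacking enzyme for full effect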
Target sequence (Q9GZU7 76-261 limits assumed): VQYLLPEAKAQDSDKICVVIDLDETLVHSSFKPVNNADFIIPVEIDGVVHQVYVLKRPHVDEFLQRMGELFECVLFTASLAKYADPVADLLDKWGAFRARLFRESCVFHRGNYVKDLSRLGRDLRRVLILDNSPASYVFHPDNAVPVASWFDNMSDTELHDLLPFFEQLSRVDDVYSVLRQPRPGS
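Material: truncated SCP-1 phosphatase (76-261aa) / Buffer or medium: 50 mM Tris acetate pH 5.5, 0.005% Tween-20, 10 mM MgCl2 / Compound dosing: one concentration, 20 µM, with 1.0% DMSO / Incubation: 45 min room-temperature reaction, 5 min colour, 30 min stabiliser / Detection: colorimetric free-phosphate detection, absorbance 630 nm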
SUMO1 PPI mod – SUMO1-SIM interaction modulation. P63165. SUMO1 binding to a labelled peptide, TR-FRET, 1 h. inhibition, % at 20 µM. actives 0.33% (n = 360,000); in the data active = inhibition above about 37%
Scp1 confirm – confirmation of human Scp-1 phosphatase inhibitors; shares compounds with Scp-1 inhibitor; recombinant SCP-1 catalytic domain, phosphate release, malachite green absorbance; inhibition, % at 20 µM; actives 61% (n = 2,500);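 also: plate controls were DMSO with enzyme for no effect and buffer wells lacking enzyme for full effect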
MG interference – counter-screen for Scp-1 inhibitors: colorimetric interference; AID 540313; Colorimetric interference counterscreen, malachite green absorbance 630 nm; apparent inhibition (interference), % at 20 µM; shares compounds with Scp-1 inhibitor; 2,500 tested, under 10 active;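 also: compounds added after enzyme reaction finished so only phosphate colour detection is probed; plate controls were DMSO wells with completed Scp-1 reaction for no effect and substrate wells lacking enzyme for full effect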
Scp-1 Tm shift – validation of human Scp-1 inhibitors by thermal shift binding | shares compounds with Scp-1 inhibitor | Recombinant SCP1, Sypro Orange thermal shift Tm | thermal shift relative to vanadate control, % at 40 µM | actives 25% (n = 1,500);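 active = substances whose mean melting-temperature shift, as a percentage of the reference inhibitor's shift, reaches about 5.3%, limit read from the data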;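 also: 0% = Tm of DMSO wells and 100% = Tm with sodium orthovanadate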
DNMT1 confirm – confirmation of human DNMT1 inhibitors. inhibition, % at 10 µM. shares compounds with DNMT1 block. actives 8% (n = 2,300). DNMT1 molecular beacon HinP1I cleavage, fluorescence. AID 602385;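 active = average inhibition of at least 30% in the single-concentration confirmation test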
DNMT1 interf – beacon fluorescence artifact counter-screen | shares compounds with DNMT1 block | DNMT1 molecular beacon spectral interference counterscreen, fluorescence 485/520 | activation (fluorescence interference), % at 10 µM | actives 1% (n = 2,300) | AID 602387;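 active = activation of at least 30% at 10 µM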;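 also: DNMT1 catalytic domain with a HinP1I cleavage step and a FAM/dabcyl DNA beacon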
* hit, by the source's call; nt = not tested or not shown.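 The calls were made as follows, unless noted: active = inhibition of at least 30% at 20 µM; inactive = the rest.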

SMILES	DNMT1 block	CSN inh	LMPTP block	STEP inh	Scp-1 inhibitor	SUMO1 PPI mod	Scp1 confirm	MG interference	Scp-1 Tm shift	DNMT1 confirm	DNMT1 interf
COc1ccc(C(CC(=O)N2CCCC(C)C2)c2c(OC)cc(OC)c3ccc(=O)oc23)cc1 (stereo not drawn)	7.1	-3.3	-0.1	-3.3	3.9	-1.7	nt	nt	nt	nt	nt
Cc1ccc(NC(=O)CN2C(=O)N/C(=C/c3cc(C)n(-c4ccc(C(=O)O)cc4)c3C)C2=O)cc1	66.6*	6.6	1.2	9.9	62.8*	-3.2	54.1*	-23.2	3.1	28.9	4.7
COc1ccccc1N1C(=O)c2ccc(C(=O)Nc3ccc(C(=O)O)cc3)cc2C1=O	0.0	-0.2	-1.5	1.2	-18.6	-28.5	nt	nt	nt	nt	nt
Cc1ccc(C)c(NC(=O)CN(C)C(=O)c2cccc(-n3cccc3)c2)c1	94.3*	29.2	8.2	3.6	79.3*	14.8	57.7*	-20.8	-8.1	8.8	1.5
CCOC(=O)N1CCC(NC(=O)Cc2ccccc2)CC1	0.7	-1.8	-2.5	0.9	-6.5	-0.4	nt	nt	nt	nt	nt
Cc1ccc(NC(=O)CN2C(=O)N/C(=C/c3ccco3)C2=O)cc1	85.2*	68.4	45.3	5.0	76.5*	-3.6	18.0	-19.5	nt	2.2	-2.1
CCOC(=O)c1cnn(-c2ccc(C)cc2)c1N	0.8	3.4	0.5	-2.4	-4.8	2.0	nt	nt	nt	nt	nt
CCOC(=O)C1CCN(c2nc3ccccc3nc2C(C#N)C(=O)OC(C)COC)CC1 (stereo not drawn)	2.0	4.0	0.8	0.3	-9.0	-16.0	nt	nt	nt	nt	nt
Cn1c(N)c(C(=O)COC(=O)/C=C/c2cccc(Cl)c2)c(=O)n(C)c1=O	66.0*	-3.6	12.2	0.0	-7.6	-9.5	nt	nt	nt	3.0	3.8
N#Cc1ccccc1S(=O)(=O)N1CCN(C(=O)C2COc3ccccc3O2)CC1 (stereo not drawn)	66.7*	9.1	19.4	6.2	74.1*	3.5	73.0*	-9.5	-9.1	1.9	3.9
O=C(COc1ccc(Cl)cc1Cl)NCc1ccco1	-1.5	0.1	-1.7	-2.7	4.1	-1.8	nt	nt	nt	nt	nt
COc1cc2cnc(-c3ccccc3)c(-c3ccc(C#N)cc3)c2cc1OC	1.6	-0.9	-0.3	1.0	24.9	0.8	nt	nt	nt	nt	nt
CN(CC(=O)Nc1c(Cl)cccc1Cl)C(=O)c1cccc(-n2cccc2)c1	68.5*	21.6	10.3	1.4	83.5*	17.6	48.5*	-26.8	0.9	-0.6	0.7
Cc1cc(C)c(C)c(S(=O)(=O)N[C@@H](C)C(=O)OCc2cc(=O)n3cc(Br)ccc3n2)c1C	71.0*	11.0	4.9	-1.2	69.3*	-11.2	65.4*	-4.9	5.7*	2.6	2.4
Cc1ccccc1NC(=O)Cn1c(O)c(N=NC(=O)c2ccccc2O)c2ccccc21	90.8*	14.8	45.8	48.4*	93.6*	-1.7	76.7*	-12.9	-3.4	15.1	-5.9
COc1cccc(-c2cc(=O)c3cc(NC(=O)c4ccc(Cl)cc4)ccc3[nH]2)c1	65.5*	2.7	-0.9	1.9	7.9	2.3	nt	nt	nt	-0.5	-0.9
COc1ccc(C(=O)ON=C2C=C(C)C(=O)C(C)=C2)cc1	8.1	1.2	1.9	-0.2	-6.0	-19.5	nt	nt	nt	nt	nt
O=C(O)C/C(=C\c1cc(Cl)c2c(c1)OCO2)c1nc2ccccc2s1	52.9*	11.0	10.2	0.0	27.6	-12.7	nt	nt	nt	16.5	7.8
O=c1cc(-c2ccccc2)oc2cc(O)ccc12	0.2	3.2	0.1	-2.7	-10.0	-4.0	nt	nt	nt	nt	nt
C[n+]1cccc2cccc([O-])c21	77.6*	30.3	52.2*	7.1	-13.6	39.6*	nt	nt	nt	2.1	-3.2
Cc1c(C)n2c(SCC(=O)Nc3cccc4ccccc34)nnc2[nH]c1=O	-0.4	-0.6	1.5	-0.3	-0.8	4.0	nt	nt	nt	nt	nt
CCN(CC)C(=O)c1[nH]cnc1C(=O)NCC(=O)OC(C)(C)C	3.8	-4.3	-1.6	-3.7	1.2	-0.4	nt	nt	nt	nt	nt
Cc1c(CC(=O)NCC(=O)NCC(=O)N[C@@H](Cc2ccccc2)C(=O)O)c(=O)oc2c(C)c(O)ccc12	1.1	-8.6	-1.1	1.0	nt	1.6	nt	nt	nt	nt	nt
Cc1cc(-c2ccccc2)nc2c(Br)c(C(=O)O)nn12	52.3*	18.9	1.8	12.9	94.8*	4.6	61.3*	-19.4	8.2*	1.9	5.5
CCc1ccccc1NC(=O)COc1ccc2oc(-c3ccc(OC)cc3)cc(=O)c2c1	67.7*	11.1	7.3	4.9	73.6*	8.6	59.1*	-12.3	-13.0	4.9	4.7
O=C(CN1C(=O)NC2(CCCC2)C1=O)OCc1cc(=O)n2cc(Br)ccc2n1	58.5*	4.8	13.6	-0.6	54.9*	-23.7	33.1*	-9.0	-9.6	5.5	-1.3
C[C@H]1CN([C@@H](C)CO)C(=O)CCCn2cc(nn2)CO[C@@H]1CN(C)C(=O)Nc1ccc(C(F)(F)F)cc1	3.5	-2.8	-1.5	-2.4	nt	20.4	nt	nt	nt	nt	nt
CN(CC(=O)Nc1cccc(F)c1)C(=O)c1cccc(-n2cccc2)c1	90.6*	30.0	8.1	-0.1	77.2*	15.3	61.1*	-13.1	6.7*	13.3	0.1
N#Cc1ccccc1S(=O)(=O)N1CCN(C(=O)c2cc3c(s2)CCC3)CC1	56.2*	3.8	42.2	28.0	97.8*	10.2	70.0*	-12.6	-16.7	3.5	1.4

From PubChem
